Test results from article PMC9299227 (Diabetes, Obesity & Metabolism, 2021).

Key:
[1] = test system: Japanese participants with type 2 diabetes; assay: Safety and tolerability; assay type: in vivo, human
[2] = test system: Japanese participants with type 2 diabetes; assay: Seven-point self-monitored plasma glucose; assay type: in vivo, human; conditions: week 2 to week 8, all doses of tirzepatide
In short: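 Patients with T2D receive weekly SC injections of test compound (escalating to 5, 10 or 15 mg) or placebo into the abdominal wall for 8 weeks. Plasma glucose is self-monitored at seven time points across the day and profiled as an arithmetic mean at day 57. Change from baseline is analysed by mixed-effects model (regimen fixed, participant random) as LS means with 95% CI.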

[3] = Plasma tirzepatide pharmacokinetics, non-compartmental analysis; assay type: in vivo; conditions: human, sc, 5 mg
In short: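 Noncompartmental PK on plasma drug levels after weekly SC abdominal dosing at 5 mg for weeks 1-8. Sampling spanned one 168-h interval after the day 1 dose and up to 840 h after the last dose on day 50. Steady-state CL/F and Vz/F were estimated as extravascular parameters and summarized descriptively by dose level.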

[4] = test system: Japanese participants with type 2 diabetes; assay: HbA1c, change from baseline versus placebo; assay type: in vivo, human; conditions: for HbA1c, LS mean decrease from baseline versus placebo: P < .0001
In short: (§1)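 Randomized, participant- and investigator-blind, placebo-controlled trial. Adults aged 20-70 with T2D for ≥1 year and BMI 20-35 kg/m2; metformin or DPP-4 inhibitor withdrawn ≥28 days before dosing. Once-weekly SC abdominal-wall injections for 8 weeks, rotating four sites. Escalation: 5 mg fixed; 2.5→5→10 mg; 5→10→15 mg. Change from baseline by mixed-effects model (regimen fixed, participant random, day and regimen-by-day terms); LS means, 95% CI, P<.05.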

participants with T2D = conditions: 26 weeks, cited from earlier work
[5] = test system: Japanese participants with type 2 diabetes; assay: Body weight, change from baseline versus placebo; assay type: in vivo, human; conditions: P < .0001
In short: as §1

[6] = test system: Japanese participants with type 2 diabetes; assay: Fasting plasma glucose, change from baseline versus placebo; assay type: in vivo, human; conditions: P < .0001
In short: as §1

[7] = test system: Japanese participants with type 2 diabetes; assay: Meal intake and subjective appetite sensation; assay type: in vivo, human
In short: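 Once-weekly SC test compound (5, 10 or 15 mg groups, escalated) or placebo into the abdominal wall for 8 weeks. Standardized lunch and dinner are given and intake is recorded. Hunger, fullness, satiety and prospective food consumption are rated on a 100-mm VAS before and 4-5 h after the meal. Overall score is the mean of satiety, fullness, (100 − prospective consumption) and (100 − hunger).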

[8] = test system: Japanese participants with type 2 diabetes; assay: Serum lipids; assay type: in vivo, human
[9] = 5-mg group (5 mg weeks 1-8), SC once weekly, 8 weeks, N = 11
[10] = 10-mg group (2.5 mg weeks 1-2, 5 mg weeks 3-4, 10 mg weeks 5-8), SC once weekly, N = 12
[11] = 15-mg group (5 mg weeks 1-2, 10 mg weeks 3-6, 15 mg weeks 7-8), SC once weekly, N = 16

## CC[C@H](C)[C@H](NC(=O)[C@H](CC(C)C)NC(=O)[C@H](Cc1c[nH]c2ccccc12)NC(=O)[C@H](CCC(N)=O)NC(=O)[C@@H](NC(=O)[C@H](Cc1ccccc1)NC(=O)[C@H](C)NC(=O)[C@H](CCCCNC(=O)COCCOCCNC(=O)COCCOCCNC(=O)CC[C@H](NC(=O)CCCCCCCCCCCCCCCCCCC(=O)O)C(=O)O)NC(=O)[C@H](CCC(N)=O)NC(=O)[C@H](C)NC(=O)[C@@H](NC(=O)[C@H](CCCCN)NC(=O)[C@H](CC(=O)O)NC(=O)[C@H](CC(C)C)NC(=O)C(C)(C)NC(=O)[C@@H](NC(=O)[C@H](CO)NC(=O)[C@H](Cc1ccc(O)cc1)NC(=O)[C@H](CC(=O)O)NC(=O)[C@H](CO)NC(=O)[C@@H](NC(=O)[C@H](Cc1ccccc1)NC(=O)[C@@H](NC(=O)CNC(=O)[C@H](CCC(=O)O)NC(=O)C(C)(C)NC(=O)[C@@H](N)Cc1ccc(O)cc1)[C@@H](C)O)[C@@H](C)O)[C@@H](C)CC)[C@@H](C)CC)C(C)C)C(=O)N[C@@H](C)C(=O)NCC(=O)NCC(=O)N1CCC[C@H]1C(=O)N[C@@H](CO)C(=O)N[C@@H](CO)C(=O)NCC(=O)N[C@@H](C)C(=O)N1CCC[C@H]1C(=O)N1CCC[C@H]1C(=O)N1CCC[C@H]1C(=O)N[C@@H](CO)C(N)=O [tirzepatide]
[1]; [9]
  Abdominal discomfort, treatment-emergent adverse event: 0 n (%)
  Abdominal distension, treatment-emergent adverse event: 3 (27.3) n (%)
  Blood triglycerides increased, treatment-emergent adverse event: 0 n (%)
  Constipation, treatment-emergent adverse event: 0 n (%)
  Decreased appetite, treatment-emergent adverse event: 5 (45.5) n (%)
  Diarrhea, treatment-emergent adverse event: 0 n (%)
  Dyspepsia, treatment-emergent adverse event: 0 n (%)
  Headache, treatment-emergent adverse event: 0 n (%)
  Lipase increased, treatment-emergent adverse event: 0 n (%)
  Nausea, treatment-emergent adverse event: 1 (9.1) n (%)
  Viral upper respiratory tract infection, treatment-emergent adverse event: 1 (9.1) n (%)
  Vomiting, treatment-emergent adverse event: 1 (9.1) n (%)
  White blood cell count increased, treatment-emergent adverse event: 1 (9.1) n (%)
[1]; [10]
  Abdominal discomfort, treatment-emergent adverse event: 2 (16.7) n (%)
  Abdominal distension, treatment-emergent adverse event: 1 (8.3) n (%)
  Blood triglycerides increased, treatment-emergent adverse event: 0 n (%)
  Constipation, treatment-emergent adverse event: 8 (66.7) n (%)
  Decreased appetite, treatment-emergent adverse event: 6 (50.0) n (%)
  Diarrhea, treatment-emergent adverse event: 3 (25.0) n (%)
  Dyspepsia, treatment-emergent adverse event: 3 (25.0) n (%)
  Headache, treatment-emergent adverse event: 3 (25.0) n (%)
  Lipase increased, treatment-emergent adverse event: 1 (8.3) n (%)
  Nausea, treatment-emergent adverse event: 0 n (%)
  Vomiting, treatment-emergent adverse event: 1 (8.3) n (%)
  White blood cell count increased, treatment-emergent adverse event: 0 n (%)
[1]; [11]
  Abdominal discomfort, treatment-emergent adverse event: 4 (25.0) n (%)
  Abdominal distension, treatment-emergent adverse event: 0 n (%)
  Blood triglycerides increased, treatment-emergent adverse event: 1 (6.3) n (%)
  Constipation, treatment-emergent adverse event: 8 (50.0) n (%)
  Decreased appetite, treatment-emergent adverse event: 10 (62.5) n (%)
  Diarrhea, treatment-emergent adverse event: 5 (31.3) n (%)
  Dyspepsia, treatment-emergent adverse event: 0 n (%)
  Headache, treatment-emergent adverse event: 1 (6.3) n (%)
  Lipase increased, treatment-emergent adverse event: 2 (12.5) n (%)
  Nausea, treatment-emergent adverse event: 2 (12.5) n (%)
  Vomiting, treatment-emergent adverse event: 2 (12.5) n (%)
  White blood cell count increased, treatment-emergent adverse event: 1 (6.3) n (%)
[1]; all tirzepatide doses (5-, 10-, 15-mg groups), SC once weekly, 8 weeks
  Tolerability: all tirzepatide doses were well tolerated
[1]; all treatment groups, 8 weeks
  Severe hypoglycemia or nocturnal hypoglycemia events: No severe hypoglycemia or nocturnal hypoglycemia events were reported
[1]; all treatment groups, SC abdominal wall, 8 weeks
  Injection-site or hypersensitivity AEs: No injection‐site or hypersensitivity AEs were reported
[1]; all treatment groups, SC once weekly, 8 weeks
  Deaths or serious AEs: No deaths or serious AEs occurred during the study
[1]; participants treated with tirzepatide (Figure S3)
  Systolic and diastolic blood pressure, mean predose: no significant changes in blood pressure
[2]
  Seven-point SMPG daily profile compared with placebo: improved overall daily SMPG profiles compared with placebo
[3]
  Vd/F: 5.27 L
[4]; 8 weeks, 95% CI 1.2%-1.9%, P < .0001 for all treatment groups
  HbA1c, LS mean decreases from baseline versus placebo, across treatment groups: up to 1.6%
[4]; week 8, 5-mg group, 95% CI 0.8%-1.5%
  HbA1c, LS mean decrease from baseline versus placebo: 1.1%
[4]; week 8, 10-mg group, 95% CI 0.9%-1.7%
  HbA1c, LS mean decrease from baseline versus placebo: 1.3%
[4]; week 8, 15-mg group, 95% CI 1.2%-1.9%
  HbA1c, LS mean decrease from baseline versus placebo: 1.6%
Participants with T2D; 5-, 10-, and 15-mg doses versus placebo
  Body weight reduction: significant, dose‐dependent reductions in body weight for the 5‐, 10‐, and 15‐mg doses of tirzepatide versus placebo
Participants with T2D; doses 1, 5, 10, and 15 mg, versus placebo
  HbA1c reduction: significant dose‐dependent reductions in HbA1c at all doses (1, 5, 10, and 15 mg) versus placebo
[5]; week 8, 5-mg group
  Body weight, LS mean decrease from baseline (95% CI) versus placebo: 3.4 (2.0‐4.8) kg
[5]; week 8, 10-mg group
  Body weight, LS mean decrease from baseline (95% CI) versus placebo: 5.0 (3.6‐6.5) kg
[5]; week 8, 15-mg group
  Body weight, LS mean decrease from baseline (95% CI) versus placebo: 6.6 (5.3‐7.9) kg
[6]; week 8, 5-mg group
  Fasting plasma glucose, LS mean decrease from baseline versus placebo (95% CI): 52.7 (35.9‐69.6) mg/dL
[6]; week 8, 10-mg group
  Fasting plasma glucose, LS mean decrease from baseline versus placebo (95% CI): 69.1 (52.3‐85.9) mg/dL
[6]; week 8, 15-mg group
  Fasting plasma glucose, LS mean decrease from baseline versus placebo (95% CI): 68.9 (53.2‐84.6) mg/dL
[7]; average of four VAS scores, among treatment groups (Figure S5)
  Overall appetite score: overall appetite score was not different among the treatment groups
[7]; lunch and dinner, all tirzepatide dose levels (Figure S5)
  Hunger and fullness scores, visual analog scale, compared with placebo: numerically decreased hunger and fullness scores
[7]; week 8, standardized meals (Figure S4)
  Percentage of meal intake compared with placebo: dose‐dependent decrease in the percentage of meal intake compared with placebo
[8]; 5-mg group, predose (week 1) 204 (56) mg/dL
  Triglyceride postdose (week 8), mean (SD): 161 (51) mg/dL
[8]; 10-mg group, predose (week 1) 172 (71) mg/dL
  Triglyceride postdose (week 8), mean (SD): 122 (38) mg/dL
[8]; 15-mg group, predose (week 1) 173 (121) mg/dL
  Triglyceride postdose (week 8), mean (SD): 122 (55) mg/dL
